Assay [1] can be described thus: Antioxidant activity assessed as ABTS free radical scavenging activity at 10 uM. It counts as functional.
In assay [2] the target is Amyloid-beta precursor protein (Homo sapiens) (UniProt P05067). The assay can be described thus: Inhibition of human amyloid-beta (1 to 42 residues) oligomer at 1:1 protein to compound ratio after 2 hrs by ELISA. As to conditions: concentration not given here. On the technique in general: ELISA stands for enzyme-linked immunosorbent assay.
Sequence of Amyloid-beta precursor protein (Homo sapiens) (P05067 whole entry, the tested form may be a part): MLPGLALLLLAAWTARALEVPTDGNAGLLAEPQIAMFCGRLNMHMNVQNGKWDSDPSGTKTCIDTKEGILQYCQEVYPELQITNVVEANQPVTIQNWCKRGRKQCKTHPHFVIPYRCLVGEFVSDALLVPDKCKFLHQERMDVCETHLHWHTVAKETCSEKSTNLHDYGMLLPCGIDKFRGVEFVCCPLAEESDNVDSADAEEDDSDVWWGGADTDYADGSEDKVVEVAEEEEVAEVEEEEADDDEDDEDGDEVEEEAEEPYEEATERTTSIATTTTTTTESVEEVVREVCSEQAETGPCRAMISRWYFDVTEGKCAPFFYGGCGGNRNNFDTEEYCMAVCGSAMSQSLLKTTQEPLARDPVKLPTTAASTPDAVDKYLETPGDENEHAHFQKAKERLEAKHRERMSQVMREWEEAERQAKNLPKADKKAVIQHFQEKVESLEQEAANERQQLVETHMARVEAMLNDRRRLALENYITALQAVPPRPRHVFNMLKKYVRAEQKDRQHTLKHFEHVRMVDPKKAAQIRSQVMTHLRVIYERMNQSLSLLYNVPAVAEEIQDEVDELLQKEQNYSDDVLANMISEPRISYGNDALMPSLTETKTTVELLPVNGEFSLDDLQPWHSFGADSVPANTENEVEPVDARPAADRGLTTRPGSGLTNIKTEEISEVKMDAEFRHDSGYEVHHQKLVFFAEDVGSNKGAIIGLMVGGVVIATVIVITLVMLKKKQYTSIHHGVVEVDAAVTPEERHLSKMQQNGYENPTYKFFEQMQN
The target of assay [3] is T1, Cholinesterase (Homo sapiens, UniProt P06276). The assay can be described thus: Inhibition of BuChE (unknown origin) by spectrophotometric analysis based Ellman's assay. A general note: Ellman's reagent forms a yellow product with free thiols.
T1 sequence (P06276 whole entry): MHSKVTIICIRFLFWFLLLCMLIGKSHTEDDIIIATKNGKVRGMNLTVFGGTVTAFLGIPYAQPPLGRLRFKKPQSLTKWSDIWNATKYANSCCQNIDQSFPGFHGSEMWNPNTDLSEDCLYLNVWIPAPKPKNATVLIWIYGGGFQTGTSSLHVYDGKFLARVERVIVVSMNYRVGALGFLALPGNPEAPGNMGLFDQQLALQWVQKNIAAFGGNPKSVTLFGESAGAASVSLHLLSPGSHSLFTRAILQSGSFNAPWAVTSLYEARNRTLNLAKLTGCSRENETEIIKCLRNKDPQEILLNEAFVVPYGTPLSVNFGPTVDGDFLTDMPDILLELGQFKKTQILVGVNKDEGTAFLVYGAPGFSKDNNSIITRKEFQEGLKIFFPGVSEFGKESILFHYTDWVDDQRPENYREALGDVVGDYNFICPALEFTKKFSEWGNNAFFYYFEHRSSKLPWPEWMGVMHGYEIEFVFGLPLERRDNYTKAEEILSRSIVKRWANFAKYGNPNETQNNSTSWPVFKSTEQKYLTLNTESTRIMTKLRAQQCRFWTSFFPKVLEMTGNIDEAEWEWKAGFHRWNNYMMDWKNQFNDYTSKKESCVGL
For assay [4], the target named is T1, Cholinesterase. The assay can be described thus: Inhibition of BuChE (unknown origin) at 10 uM by spectrophotometric analysis based Ellman's assay. In short, it runs like this:
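Ellman colorimetric assay of BuChE activity, with each compound tested at a single 10 μM concentration. […] Activity is reported as percent inhibition.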

Assay [5] concerns the target Amyloid-beta precursor protein (Homo sapiens) (UniProt P05067). The assay can be described thus: Inhibition of human amyloid-beta (1 to 42 residues) fibril at 1:1 protein to compound ratio after 2 hrs by ELISA. As to conditions: concentration not given here.
A short description of assay [6]: Antioxidant activity assessed as inhibition of peroxyl radical-induced oxidation at 10 uM by ORAC assay. The class given is functional. The arrangement: scale not given: the % may be the effect or the level left.
A short description of assay [7]: Antioxidant activity assessed as DPPH radical scavenging activity at 10 uM. It counts as functional. In general terms: The DPPH test is a chemical assay of radical scavenging.

Turning to `COc1ccc2[nH]c3c(-c4ccccc4)nccc3c2c1`, the values for the Activity in assay [1], in assay [6] and in assay [7] were 16%, 35% and -6%, respectively. The inhibition (as a rule, the relative decrease from the control value, in per cent) in assay [2] is 58%; in assay [4], 64%; in assay [5], 19%. In addition, the 50% inhibitory concentration (IC50) (usually the concentration needed to halve the response being measured) in assay [3] came out at 4.48 µM.
As to `c1ccc2c(c1)[nH]c1c(C3CCCCC3)nccc12`, the inhibition in assay [2] worked out at 30%.
With `Fc1ccc(-c2nccc3c2[nH]c2ccccc23)cc1`, the values for the Activity in assay [1], in assay [6] and in assay [7] were 22%, 54% and -3%, respectively. Besides, the inhibition in assay [2] came to 22%; in assay [4], 79%; in assay [5] it was 37%. For the same molecule, in assay [3], inhibition was half-maximal at 4.27 µM (IC50).
Turning to `O=C(c1ccccc1)c1nccc2c1[nH]c1ccccc12`, the Activity was 6% in assay [1], 6% in assay [6] and -3% in assay [7]. Further, the IC50 in assay [3] is more than 10 µM. Besides, the inhibition in assay [4] stood at 11%; in assay [5], 20%.
For `Cc1ccc2[nH]c3c(-c4ccccc4)nccc3c2c1`, the Activity was found to be 10% in assay [1], 10% in assay [6] and 2% in assay [7]. The inhibition in assay [2] is 6%; in assay [4], 54%; in assay [5], -7%. Moreover, the IC50 in assay [3] came out at 3.06 µM.
Regarding `COc1ccc2[nH]c3c(C(=O)c4ccc(F)cc4)nccc3c2c1`, the results for the Activity in assay [1], in assay [6] and in assay [7] were 5%, 5% and -4%, respectively. Besides, the inhibition came out at 82% in assay [2], 1% in assay [4] and 6% in assay [5]. In assay [3], this molecule gave an IC50 of more than 10 µM.
Consider `c1ccc2c(-c3nccc4c3[nH]c3ccccc34)cccc2c1`, for which the Activity in assay [1] is 14%; in assay [6], 0%; in assay [7], -6%. Moreover, the values for the inhibition in assay [2], in assay [4] and in assay [5] were 58%, 95% and 39%, respectively. In assay [3], this molecule came in with an IC50 of 0.22 µM.
As for `O=C(c1ccc(C(F)(F)F)cc1)c1nccc2c1[nH]c1ccccc12`, the Activity is 7% in assay [1], -10% in assay [6] and -1% in assay [7]. In assay [3], the IC50 was 1.29 µM. Further, the results for the inhibition in assay [4] and in assay [5] were 69% and 11%, respectively.
As for `Cc1c(C)c2c(c(C)c1O)CCC(C)(C(=O)O)O2` (stereo not given), the Activity in assay [1] was found to be 26%; in assay [6] it was 90%; in assay [7], 23%.
As to `c1ccc(-c2nccc3c2[nH]c2ccccc23)cc1`, the Activity in assay [1] is 12%; in assay [6], 10%; in assay [7] it was -7%. The inhibition is 79% in assay [2], 46% in assay [4] and -4% in assay [5]. Also, the IC50 in assay [3] was more than 10 µM.
Take `COc1ccc2[nH]c3c(-c4ccc(C)cc4)nccc3c2c1`: the Activity was 13% in assay [1], 28% in assay [6] and -12% in assay [7]. In addition, the inhibition in assay [2] came to 63%; in assay [4], 32%; in assay [5], 10%. In assay [3], this molecule registered an IC50 of more than 10 µM.
With `COc1ccc2[nH]c3c(C(=O)c4ccc(C(F)(F)F)cc4)nccc3c2c1`, the Activity is 3% in assay [1], 5% in assay [6] and 2% in assay [7]. In addition, the inhibition is 84% in assay [2], 46% in assay [4] and -5% in assay [5]. In assay [3], this molecule came in with a 50% inhibitory concentration (IC50) of 1.42 µM.
`Cc1ccccc1-c1nccc2c1[nH]c1ccccc12`: the figures for the Activity in assay [1], in assay [6] and in assay [7] were 15%, 58% and 0%, respectively. For the same molecule, the inhibition was 45% in assay [2], 7% in assay [4] and 17% in assay [5]. The molecule also registered an IC50 in assay [3] of more than 10 µM.
Turning to `COc1ccc2[nH]c3c(-c4ccc(F)cc4)nccc3c2c1`, the values for the Activity in assay [1], in assay [6] and in assay [7] were 15%, 41% and -13%, respectively. Moreover, the IC50 in assay [3] is more than 10 µM. In addition, the results for the inhibition in assay [4] and in assay [5] were 34% and 12%, respectively.
`Cc1ccc2[nH]c3c(-c4ccc(C(F)(F)F)cc4)nccc3c2c1`: the inhibition in assay [2] was 82%; in assay [5] it was 34%.
Take `O=C1O[C@H]([C@@H](O)CO)C(O)=C1O`: the Activity was determined as 28% in assay [1], 15% in assay [6] and 15% in assay [7].

Source of the values: ChEMBL document CHEMBL3870350, “Synthesis and application of β-carbolines as novel multi-functional anti-Alzheimer's disease agents” (Bioorg Med Chem Lett, 2017).
